Here are results for one molecule from ChEMBL document CHEMBL4382192, “Discovery of a potent dual ALK and EGFR T790M inhibitor” (Eur J Med Chem, 2017).

Series [1] is described as follows: Drug uptake in mouse plasma at 10 mg/kg, po after 8 hrs. The class given is ADME, organism-based.
Series [2] has as its system Tyrosine-protein kinase ABL1 (Homo sapiens), P00519 [Q252H]. In words: Binding affinity to human phosphorylated ABL1 Q252H mutant expressed in mammalian expression system assessed as residual binding level at 1 uM by Kinomescan method relative to control. The procedure, abridged:
(§1)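 Kinome-wide selectivity panel run by the KINOMEscan method, with the test compound at a single concentration of 1 μM. Wild-type and mutant kinases were profiled in the same screen.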

Series [3] has as its target Dual specificity protein kinase CLK4 (Homo sapiens) (UniProt Q9HAZ1). The series is described as follows: Binding affinity to wild-type human partial length CLK4 (R135 to K481 residues) expressed in bacterial expression system assessed as residual binding level at 1 uM by Kinomescan method relative to control.
Series [4] has as its target Macrophage colony-stimulating factor 1 receptor (Homo sapiens) (UniProt P07333). The series is described as follows: Binding affinity to wild-type human partial length CSF1R (I564 to S939 residues) expressed in bacterial expression system assessed as residual binding level at 1 uM by Kinomescan method relative to control.
Series [5] addresses Serine/threonine-protein kinase 17A (Homo sapiens) (UniProt Q9UEE5). In words: Binding affinity to wild-type human partial length DRAK1 (R32 to E363 residues) expressed in bacterial expression system assessed as residual binding level at 1 uM by Kinomescan method relative to control.
Series [6] has as its target Mitogen-activated protein kinase 4 (Homo sapiens) (UniProt P31152). The series is described as follows: Binding affinity to wild-type human partial length ERK4 (M1 to L365 residues) expressed in bacterial expression system assessed as residual binding level at 1 uM by Kinomescan method relative to control.
For series [7], the target named is Tyrosine-protein kinase Fer (Homo sapiens) (UniProt P16591). The series is described as follows: Binding affinity to wild-type human partial length FER (S542 to T822 residues) expressed in bacterial expression system assessed as residual binding level at 1 uM by Kinomescan method relative to control.
Series [8] deals with Fibroblast growth factor receptor 1 (Homo sapiens) (UniProt P11362). In words: Binding affinity to wild-type human partial length FGFR1 (P357 to V669 residues) expressed in bacterial expression system assessed as residual binding level at 1 uM by Kinomescan method relative to control.
The subject of series [9] is Receptor-type tyrosine-protein kinase FLT3 (Homo sapiens), P36888 [K663Q]. In words: Binding affinity to human partial length FLT3 K663Q mutant (V592 to Y969 residues) expressed in bacterial expression system assessed as residual binding level at 1 uM by Kinomescan method relative to control. The procedure, abridged: as §1
In series [10] the target is Mitogen-activated protein kinase 10 (Homo sapiens) (UniProt P53779). The series is described as follows: Binding affinity to wild-type human partial length JNK3 (V28 to Q422 residues) expressed in mammalian expression system assessed as residual binding level at 1 uM by Kinomescan method relative to control.
The target in series [11] is Mitogen-activated protein kinase kinase kinase kinase 4 (Homo sapiens) (UniProt O95819). In words: Binding affinity to wild-type human partial length MAP4K4 (M1 to R310 residues) expressed in bacterial expression system assessed as residual binding level at 1 uM by Kinomescan method relative to control.
Series [12] deals with Mitogen-activated protein kinase kinase kinase kinase 5 (Homo sapiens) (UniProt Q9Y4K4). In words: Binding affinity to wild-type human partial length MAP4K5 (M1 to P297 residues) expressed in bacterial expression system assessed as residual binding level at 1 uM by Kinomescan method relative to control.
The target of series [13] is Myosin light chain kinase 2, skeletal/cardiac muscle (Homo sapiens) (UniProt Q9H1R3). In words: Binding affinity to wild-type human partial length MYLK2 (D258 to K570 residues) expressed in bacterial expression system assessed as residual binding level at 1 uM by Kinomescan method relative to control.
Series [14] concerns the target Serine/threonine-protein kinase Nek11 (Homo sapiens) (UniProt Q8NG66). The series is described as follows: Binding affinity to wild-type human partial length NEK11 (M1 to E313 residues) expressed in mammalian expression system assessed as residual binding level at 1 uM by Kinomescan method relative to control.
For series [15], the target named is Platelet-derived growth factor receptor alpha (Homo sapiens) (UniProt P16234). The series is described as follows: Binding affinity to wild-type human partial length PDGFRA (V575 to D1002 residues) expressed in mammalian expression system assessed as residual binding level at 1 uM by Kinomescan method relative to control.
In series [16] the target is Cyclin-dependent kinase 14 (Homo sapiens) (UniProt O94921). In words: Binding affinity to wild-type human full length PFTK1 (M1 to H451 residues) expressed in bacterial expression system assessed as residual binding level at 1 uM by Kinomescan method relative to control. Put shortly:
(§2)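 Single-point kinome-wide KINOMEscan binding panel, test compound at 1 μM, run by the provider's standard protocol.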

Series [17] addresses Phosphatidylinositol 4-phosphate 5-kinase type-1 alpha (Homo sapiens) (UniProt Q99755). In words: Binding affinity to wild-type human full length PIP5K1A (M1 to H562 residues) expressed in bacterial expression system assessed as residual binding level at 1 uM by Kinomescan method relative to control.
The target of series [18] is Serine/threonine-protein kinase PLK3 (Homo sapiens) (UniProt Q9H4B4). In words: Binding affinity to wild-type human partial length PLK3 (A42 to L334 residues) expressed in mammalian expression system assessed as residual binding level at 1 uM by Kinomescan method relative to control.
The target in series [19] is RAF proto-oncogene serine/threonine-protein kinase (Homo sapiens) (UniProt P04049). The series is described as follows: Binding affinity to wild-type human partial length RAF1 (I330 to T640 residues) expressed in bacterial expression system assessed as residual binding level at 1 uM by Kinomescan method relative to control.
Series [20] deals with Serine/threonine-protein kinase RIO3 (Homo sapiens) (UniProt O14730). The series is described as follows: Binding affinity to wild-type human full length RIOK3 (M1 to E519 residues) expressed in bacterial expression system assessed as residual binding level at 1 uM by Kinomescan method relative to control. The procedure, abridged:
as §2

Series [21] concerns the target Receptor-interacting serine/threonine-protein kinase 1 (Homo sapiens) (UniProt Q13546). In words: Binding affinity to wild-type human partial length RIPK1 (M1 to K305 residues) expressed in bacterial expression system assessed as residual binding level at 1 uM by Kinomescan method relative to control.
The target in series [22] is Tyrosine-protein kinase SYK (Homo sapiens) (UniProt P43405). In words: Binding affinity to wild-type human partial length SYK (D354 to N635 residues) expressed in bacterial expression system assessed as residual binding level at 1 uM by Kinomescan method relative to control.
Series [23] has as its target Tyrosine-protein kinase TXK (Homo sapiens) (UniProt P42681). The series is described as follows: Binding affinity to wild-type human partial length TXK (L238 to W527 residues) expressed in bacterial expression system assessed as residual binding level at 1 uM by Kinomescan method relative to control.
Series [24] addresses Serine/threonine-protein kinase ULK3 (Homo sapiens) (UniProt Q6PHR2). The series is described as follows: Binding affinity to wild-type human partial length ULK3 (M1 to Q290 residues) expressed in mammalian expression system assessed as residual binding level at 1 uM by Kinomescan method relative to control.

Sequence of Cyclin-dependent kinase 14 (Homo sapiens) (O94921 whole entry, the tested form may be a part): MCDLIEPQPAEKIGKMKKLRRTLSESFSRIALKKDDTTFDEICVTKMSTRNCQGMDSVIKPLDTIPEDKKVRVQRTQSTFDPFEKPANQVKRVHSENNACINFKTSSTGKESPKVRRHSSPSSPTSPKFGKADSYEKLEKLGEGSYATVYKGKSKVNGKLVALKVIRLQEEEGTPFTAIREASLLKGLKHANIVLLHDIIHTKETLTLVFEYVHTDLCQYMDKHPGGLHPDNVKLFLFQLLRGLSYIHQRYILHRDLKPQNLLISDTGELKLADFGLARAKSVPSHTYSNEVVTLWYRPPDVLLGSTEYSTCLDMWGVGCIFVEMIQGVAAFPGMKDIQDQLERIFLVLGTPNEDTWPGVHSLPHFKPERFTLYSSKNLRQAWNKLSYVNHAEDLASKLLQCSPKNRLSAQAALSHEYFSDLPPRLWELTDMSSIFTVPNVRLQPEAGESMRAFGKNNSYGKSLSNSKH
Sequence of Platelet-derived growth factor receptor alpha (Homo sapiens) (P16234 whole entry, the tested form may be a part): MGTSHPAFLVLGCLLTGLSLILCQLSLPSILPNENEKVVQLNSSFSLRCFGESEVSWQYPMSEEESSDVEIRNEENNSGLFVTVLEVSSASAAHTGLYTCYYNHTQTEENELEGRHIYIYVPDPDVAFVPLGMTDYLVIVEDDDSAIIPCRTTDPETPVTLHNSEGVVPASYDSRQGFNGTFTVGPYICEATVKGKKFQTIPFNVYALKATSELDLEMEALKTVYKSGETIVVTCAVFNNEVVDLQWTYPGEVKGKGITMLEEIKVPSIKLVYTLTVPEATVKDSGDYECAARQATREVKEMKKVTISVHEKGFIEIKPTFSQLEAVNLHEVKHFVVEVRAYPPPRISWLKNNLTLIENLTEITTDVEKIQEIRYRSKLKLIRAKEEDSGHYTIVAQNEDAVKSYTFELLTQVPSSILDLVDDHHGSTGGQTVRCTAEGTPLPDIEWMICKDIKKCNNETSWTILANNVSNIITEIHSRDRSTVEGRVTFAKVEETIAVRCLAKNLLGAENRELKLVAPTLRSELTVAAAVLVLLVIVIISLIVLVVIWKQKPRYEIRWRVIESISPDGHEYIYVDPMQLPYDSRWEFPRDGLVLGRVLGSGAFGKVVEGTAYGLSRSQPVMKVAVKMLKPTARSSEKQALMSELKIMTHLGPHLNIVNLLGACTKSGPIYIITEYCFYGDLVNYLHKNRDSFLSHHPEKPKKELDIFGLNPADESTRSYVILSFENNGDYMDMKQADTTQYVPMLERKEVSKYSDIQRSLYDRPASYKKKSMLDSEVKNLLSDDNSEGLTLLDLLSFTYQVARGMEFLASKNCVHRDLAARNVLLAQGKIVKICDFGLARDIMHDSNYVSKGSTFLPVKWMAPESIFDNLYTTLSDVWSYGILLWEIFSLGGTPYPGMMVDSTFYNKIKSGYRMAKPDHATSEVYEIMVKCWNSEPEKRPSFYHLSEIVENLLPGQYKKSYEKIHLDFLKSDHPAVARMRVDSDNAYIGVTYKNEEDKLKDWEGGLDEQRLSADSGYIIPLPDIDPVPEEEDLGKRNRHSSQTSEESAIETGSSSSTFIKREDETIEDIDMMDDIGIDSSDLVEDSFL
Sequence of Tyrosine-protein kinase TXK (Homo sapiens) (P42681 whole entry, the tested form may be a part): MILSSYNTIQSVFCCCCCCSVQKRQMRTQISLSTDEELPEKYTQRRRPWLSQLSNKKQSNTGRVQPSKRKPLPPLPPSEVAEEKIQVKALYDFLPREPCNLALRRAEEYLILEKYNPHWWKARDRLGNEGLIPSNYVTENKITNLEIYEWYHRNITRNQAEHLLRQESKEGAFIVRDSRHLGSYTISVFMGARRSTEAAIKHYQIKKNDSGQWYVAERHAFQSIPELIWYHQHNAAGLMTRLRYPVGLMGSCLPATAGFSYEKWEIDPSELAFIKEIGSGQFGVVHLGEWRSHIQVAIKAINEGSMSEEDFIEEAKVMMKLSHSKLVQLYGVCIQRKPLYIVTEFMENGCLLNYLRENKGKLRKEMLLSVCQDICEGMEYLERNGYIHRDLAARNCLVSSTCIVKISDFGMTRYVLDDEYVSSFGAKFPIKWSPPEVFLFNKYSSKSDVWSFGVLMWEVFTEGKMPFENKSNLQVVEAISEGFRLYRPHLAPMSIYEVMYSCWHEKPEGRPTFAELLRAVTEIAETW
Sequence of Receptor-interacting serine/threonine-protein kinase 1 (Homo sapiens) (Q13546 whole entry, the tested form may be a part): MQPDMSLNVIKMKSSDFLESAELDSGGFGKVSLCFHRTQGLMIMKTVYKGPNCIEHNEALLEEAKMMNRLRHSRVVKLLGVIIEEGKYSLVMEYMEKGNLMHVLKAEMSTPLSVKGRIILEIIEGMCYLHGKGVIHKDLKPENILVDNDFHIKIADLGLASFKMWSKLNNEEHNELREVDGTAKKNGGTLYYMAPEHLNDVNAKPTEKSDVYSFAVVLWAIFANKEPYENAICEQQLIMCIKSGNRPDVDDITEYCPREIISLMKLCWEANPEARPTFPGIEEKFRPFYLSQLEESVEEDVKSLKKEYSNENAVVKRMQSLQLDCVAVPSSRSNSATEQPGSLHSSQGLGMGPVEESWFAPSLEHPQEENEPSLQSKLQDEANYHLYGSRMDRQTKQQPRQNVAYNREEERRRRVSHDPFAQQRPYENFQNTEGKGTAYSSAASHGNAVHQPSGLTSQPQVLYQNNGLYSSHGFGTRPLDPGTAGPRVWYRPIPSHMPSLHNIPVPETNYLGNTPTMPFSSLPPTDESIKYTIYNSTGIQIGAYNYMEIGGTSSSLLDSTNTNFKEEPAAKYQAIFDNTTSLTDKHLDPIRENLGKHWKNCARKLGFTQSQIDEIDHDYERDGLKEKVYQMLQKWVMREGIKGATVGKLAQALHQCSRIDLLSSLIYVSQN
Sequence of Mitogen-activated protein kinase kinase kinase kinase 4 (Homo sapiens) (O95819 2-1239 limits assumed): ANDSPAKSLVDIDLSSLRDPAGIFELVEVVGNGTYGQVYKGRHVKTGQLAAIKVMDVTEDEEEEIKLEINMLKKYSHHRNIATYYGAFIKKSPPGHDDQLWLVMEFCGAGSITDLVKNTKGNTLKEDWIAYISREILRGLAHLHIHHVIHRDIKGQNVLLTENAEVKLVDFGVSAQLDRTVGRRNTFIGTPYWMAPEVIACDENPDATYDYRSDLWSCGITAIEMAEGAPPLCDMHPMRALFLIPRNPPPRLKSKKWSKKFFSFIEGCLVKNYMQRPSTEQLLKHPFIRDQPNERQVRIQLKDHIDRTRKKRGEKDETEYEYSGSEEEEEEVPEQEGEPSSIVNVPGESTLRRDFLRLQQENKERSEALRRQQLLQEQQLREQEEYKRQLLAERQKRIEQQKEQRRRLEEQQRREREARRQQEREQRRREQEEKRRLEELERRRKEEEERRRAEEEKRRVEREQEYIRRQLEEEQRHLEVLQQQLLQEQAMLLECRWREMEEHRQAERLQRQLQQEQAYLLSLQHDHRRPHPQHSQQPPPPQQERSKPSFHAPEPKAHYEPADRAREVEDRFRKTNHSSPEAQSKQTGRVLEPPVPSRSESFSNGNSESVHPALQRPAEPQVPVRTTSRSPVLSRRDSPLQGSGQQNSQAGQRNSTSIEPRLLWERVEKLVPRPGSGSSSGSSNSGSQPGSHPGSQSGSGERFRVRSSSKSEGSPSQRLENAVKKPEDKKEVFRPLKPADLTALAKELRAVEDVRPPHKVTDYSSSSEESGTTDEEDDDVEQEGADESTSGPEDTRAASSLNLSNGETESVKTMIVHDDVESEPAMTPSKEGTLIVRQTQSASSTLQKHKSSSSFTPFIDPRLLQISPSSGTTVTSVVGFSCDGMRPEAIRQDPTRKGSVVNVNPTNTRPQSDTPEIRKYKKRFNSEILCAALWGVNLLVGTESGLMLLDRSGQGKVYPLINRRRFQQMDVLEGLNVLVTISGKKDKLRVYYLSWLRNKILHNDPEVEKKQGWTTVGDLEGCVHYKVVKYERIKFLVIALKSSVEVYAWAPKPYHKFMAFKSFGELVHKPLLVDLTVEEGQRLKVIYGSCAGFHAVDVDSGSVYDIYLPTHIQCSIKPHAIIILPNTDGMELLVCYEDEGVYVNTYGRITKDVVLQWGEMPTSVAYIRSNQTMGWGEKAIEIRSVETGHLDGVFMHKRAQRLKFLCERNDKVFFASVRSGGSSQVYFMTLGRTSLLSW
Sequence of Serine/threonine-protein kinase ULK3 (Homo sapiens) (Q6PHR2 whole entry, the tested form may be a part): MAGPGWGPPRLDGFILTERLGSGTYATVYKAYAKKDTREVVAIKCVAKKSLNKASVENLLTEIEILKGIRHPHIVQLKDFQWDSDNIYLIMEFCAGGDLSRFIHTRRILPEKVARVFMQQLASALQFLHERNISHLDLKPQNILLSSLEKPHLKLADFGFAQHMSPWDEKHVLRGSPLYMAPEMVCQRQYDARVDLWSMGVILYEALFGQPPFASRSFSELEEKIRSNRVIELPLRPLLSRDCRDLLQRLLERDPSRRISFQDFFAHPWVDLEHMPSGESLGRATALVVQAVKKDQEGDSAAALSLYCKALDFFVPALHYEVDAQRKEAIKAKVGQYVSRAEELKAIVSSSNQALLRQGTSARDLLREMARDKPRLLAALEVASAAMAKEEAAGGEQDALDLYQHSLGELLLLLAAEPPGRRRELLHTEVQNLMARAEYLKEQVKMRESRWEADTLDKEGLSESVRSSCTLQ
Sequence of Mitogen-activated protein kinase 10 (Homo sapiens) (P53779 whole entry, the tested form may be a part): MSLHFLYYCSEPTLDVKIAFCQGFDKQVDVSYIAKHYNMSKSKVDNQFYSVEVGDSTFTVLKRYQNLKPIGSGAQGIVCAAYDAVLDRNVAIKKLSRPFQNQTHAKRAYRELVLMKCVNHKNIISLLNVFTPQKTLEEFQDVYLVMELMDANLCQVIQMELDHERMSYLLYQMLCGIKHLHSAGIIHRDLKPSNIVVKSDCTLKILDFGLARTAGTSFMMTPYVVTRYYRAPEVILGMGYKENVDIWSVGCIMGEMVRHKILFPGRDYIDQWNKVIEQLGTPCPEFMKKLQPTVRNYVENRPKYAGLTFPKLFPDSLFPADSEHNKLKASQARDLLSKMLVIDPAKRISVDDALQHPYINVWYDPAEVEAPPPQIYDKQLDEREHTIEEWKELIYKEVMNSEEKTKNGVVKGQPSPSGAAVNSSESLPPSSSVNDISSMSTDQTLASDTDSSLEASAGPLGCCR

On to `C=CC(=O)Nc1cc(Nc2ncc(Cl)c(Nc3ccccc3S(=O)(=O)C(C)C)n2)c(OC)cc1N(C)CCN(C)C`, for which the concentration at 8 h in series [1] worked out at 10 nM. Further, the Activity in [2] was 2.8%; in series [3], 15%; in series [4], 26%; in series [5], 83%; in [6], 82%; in series [7], 0%. Further, the Activity was 3.7% in series [8]; 2.5% in series [9]; 82% in series [10]; 87% in series [11]; 66% in series [12]; 77% in series [13]. In addition, the Activity in series [14] came out at 100%; in [15], 83%; in [16] it was 83%; in series [17] it was 91%; in series [18], 60%; in [19], 88%. For the same molecule, the Activity in series [20] came out at 93%; in series [21], 82%; in series [22], 42%; in series [23], 0.65%; in [24], 7.7%.
